From ChEMBL document CHEMBL1649480, “Farnesol-induced apoptosis in Candida albicans” (2009)
The source made the active and inactive calls. The rule behind the calls is not given here.

Key:
Candida albicans [1] = assay: Downregulation of carboxymethylenebutenolidase expression in Candida albicans SC5314 at 200 uM after 24 hrs by MALDI-TOF MS; assay type: functional, organism-based
Outline: (§1)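 Overnight YNB-glucose SC5314 culture, PBS-washed, adjusted to OD600 0.1 and treated 24 h with 40 or 200 μM farnesol (methanol in controls). Proteomes were compared with untreated cells by 2D SDS-PAGE and MALDI-TOF MS, searched against NCBI nonredundant database. Spots were counted as changed at ≥1.5-fold in three independent experiments.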

Candida albicans [2] = assay: Downregulation of NADH:quinone oxidoreductase expression in Candida albicans SC5314 at 200 uM after 24 hrs by MALDI-TOF MS; assay type: functional, organism-based; outline: as §1
Candida albicans [3] = assay: Increase in MCA1 expression in Candida albicans SC5314 at 40 uM after 4 hrs by quantitative PCR analysis; assay type: functional
Outline: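 Log-phase SC5314 cells were used, pregrown overnight at 30°C and 120 rpm in yeast nitrogen base (pH 7.0) with 50 mM glucose, washed in PBS and set to OD600 0.1. Farnesol (methanol stock) was given for 4 h, with methanol-matched untreated controls. SYBR green qPCR ran 35 cycles with 58°C annealing and a melt-curve check. MCA1 was calculated by 2^−ΔΔCT against ACT1 and RPP2B.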

Candida albicans [4] = assay: Upregulation of Catalase A expression in Candida albicans SC5314 at 40 uM after 24 hrs by MALDI-TOF MS; assay type: functional, organism-based; outline: as §1
Candida albicans [5] = assay: Antiproliferative activity against Candida albicans SC5314 assessed as cell killing at 10 uM after 24 hrs by MTS assay; assay type: functional
Outline: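 SC5314 grown overnight in YNB (pH 7.0) with 50 mM glucose at 30°C, 120 rpm, washed in PBS. Suspensions at 1 × 10⁷ cells/ml exposed to farnesol at final 0, 10, 40, 100, 200, 300 μM for 24 h at 30°C with shaking, with methanol vehicle controls. MTS reagent added for 4 h at 37°C, A490 read, and % killed cells calculated.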

Candida albicans [6] = assay: Downregulation of Riboflavin synthase expression in Candida albicans SC5314 at 40 uM after 24 hrs by MALDI-TOF MS; assay type: functional, organism-based; outline: as §1
Candida albicans [7] = assay: Induction of apoptosis in Candida albicans SC5314 at 200 uM after 24 hrs by TUNEL assay; assay type: functional
Outline: (§2)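 After 24 h in farnesol (40, 100, 200 μM), cells were PBS-washed, fixed in 4% paraformaldehyde (pH 7.4) 1 h at 20°C, and permeabilized 2 min on ice. They were labeled with 9:1 label:enzyme TUNEL mix 1 h at 37°C in the dark and examined by fluorescence microscopy at 515–565 nm. Flow cytometry counted % positive of 30,000 gated cells, gates set by no-enzyme and DNase-treated controls.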

Candida albicans [8] = assay: Induction of apoptosis in Candida albicans SC5314 at 100 uM after 24 hrs by TUNEL assay; assay type: functional; outline: as §2
Candida albicans [9] = assay: Downregulation of G-beta-like protein expression in Candida albicans SC5314 at 40 uM after 24 hrs by MALDI-TOF MS; assay type: functional, organism-based; outline: as §1
Candida albicans [10] = assay: Downregulation of S-adenosylmethionine synthase expression in Candida albicans SC5314 at 200 uM after 24 hrs by MALDI-TOF MS; assay type: functional, organism-based; outline: as §1
Candida albicans [11] = assay: Upregulation of Branched chain amino acid transaminase expression in Candida albicans SC5314 at 40 uM after 24 hrs by MALDI-TOF MS; assay type: functional, organism-based; outline: as §1
Candida albicans [12] = assay: Induction of ROS accumulation in mitochondria of Candida albicans SC5314 at 40 uM after 3 hrs by Fluorescence analysis; assay type: functional
Outline: (§3)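 Cells were exposed 3 h to 40, 100 or 200 μM farnesol, with methanol control and H2O2 positive control. Washed cells were stained 30 min in the dark with a mix of dichlorodihydrofluorescein diacetate, propidium iodide and calcofluor white, then washed and viewed by confocal microscopy. % green (ROS) cells of all cells was scored, with red (necrotic) cells scored separately.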

Candida albicans [13] = assay: Upregulation of Putative mitochondrial […] expression in Candida albicans SC5314 at 200 uM after 24 hrs by MALDI-TOF MS; assay type: functional, organism-based
Outline: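 SC5314 grown overnight at 30°C, 120 rpm, in yeast nitrogen base (pH 7.0) with 50 mM glucose. Cells were washed in PBS and adjusted to OD600 0.1, then treated 24 h with farnesol from a methanol dilution; controls received methanol. Proteomes of treated and untreated cells were compared by 2-D SDS-PAGE and MALDI-TOF MS, with ProFound searches of the NCBI nonredundant database. Spots changed at least 1.5-fold in three independent experiments were counted.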

Candida albicans [14] = assay: Downregulation of Heat shock protein 60 expression in Candida albicans SC5314 at 200 uM after 24 hrs by MALDI-TOF MS; assay type: functional, organism-based; outline: as §1
Candida albicans [15] = assay: Down regulation of in MCA1 expression in Candida albicans SC5314 at 40 uM after 4 hrs by quantitative PCR analysis; assay type: functional, organism-based
Outline: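 Log-phase SC5314 exposed 4 h to farnesol (methanol vehicle control). cDNA diluted 1:20 and run in SYBR green real-time PCR: 15 min 95°C, then 35 cycles of 95°C 1 min, 58°C 30 s, 72°C 30 s, with a melt curve check. MCA1 level was calculated by 2^−ΔΔCT against ACT1 and RPP2B reference genes.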

Candida albicans [16] = assay: Downregulation of Dihydroxy acid dehydratase expression in Candida albicans SC5314 at 200 uM after 24 hrs by MALDI-TOF MS; assay type: functional, organism-based; outline: as §1
Candida albicans [17] = assay: Induction of ROS accumulation in mitochondria of Candida albicans SC5314 at 100 uM after 3 hrs by Fluorescence analysis; assay type: functional; outline: as §3
Candida albicans [18] = assay: Upregulation of Heat shock protein 90 homologue expression in Candida albicans SC5314 at 40 uM after 24 hrs by MALDI-TOF MS; assay type: functional, organism-based; outline: as §1
Candida albicans [19] = assay: Downregulation of Putative stress response protein expression in Candida albicans SC5314 at 40 uM after 24 hrs by MALDI-TOF MS; assay type: functional, organism-based; outline: as §1
Candida albicans [20] = assay: Induction of apoptosis in Candida albicans SC5314 assessed as activation of caspase activity at 100 uM after 3 hrs by Fluorescence analysis; assay type: functional
Outline: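 SC5314 grown overnight at 30°C (120 rpm) in yeast nitrogen base pH 7.0 with 50 mM glucose, PBS-washed, set to OD600 0.1, then exposed to farnesol (40, 100, 200 μM; methanol diluent). Active caspases detected in situ with a FLICA kit per the manufacturer; green cells imaged by confocal microscopy (Cy2/Cy3). Controls: methanol vehicle and hydrogen peroxide. Done on three or more occasions.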

Candida albicans [21] = assay: Downregulation of Pyruvate kinase expression in Candida albicans SC5314 at 200 uM after 24 hrs by MALDI-TOF MS; assay type: functional, organism-based; outline: as §1
Candida albicans [22] = assay: Induction of apoptosis in Candida albicans SC5314 assessed as activation of caspase activity at 40 uM after 3 hrs by Fluorescence analysis; assay type: functional
Outline: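 Active caspases in farnesol-exposed cells (40, 100, 200 μM; methanol control, H2O2 positive control) were detected with a FLICA kit per manufacturer. Cells were examined by confocal microscopy, with green-fluorescing cells counted as caspase-positive and unstained cells as nonapoptotic. Percentage of positive cells was recorded.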

Candida albicans [23] = assay: Increase in MCA1 expression in Candida albicans SC5314 at 5 mM after 4 hrs by quantitative PCR analysis

## CC(C)=CCC/C(C)=C/CC/C(C)=C/CO [FARNESOL]
Candida albicans [1]
  Activity: Active
Candida albicans [2]
  Activity: Active
Candida albicans [3]
  fold change (FC): 3
Candida albicans [4]
  Activity: Active
Candida albicans [5]
  Activity: <10%
Candida albicans [6]
  Activity: Active
Candida albicans [7]
  Activity: 14.5%
Candida albicans [8]
  Activity: 10.2%
Candida albicans [9]
  Activity: Active
Candida albicans [10]
  Activity: Active
Candida albicans [11]
  Activity: Active
Candida albicans [12]
  Activity: 26%
Candida albicans [13]
  Activity: Active
Candida albicans [14]
  Activity: Active
Candida albicans [15]
  Activity: inactive
Candida albicans [16]
  Activity: Active
Candida albicans [17]
  Activity: 80%
Candida albicans [18]
  Activity: Active
Candida albicans [19]
  Activity: Active
Candida albicans [20]
  Activity: 13%
Candida albicans [21]
  Activity: Active
Candida albicans [22]
  Activity: 5%
Candida albicans [23]
  Activity: Active
